This is an account of results in paper PMC10100021 (Chemistry, an Asian Journal, 2022).

Molecules are shown by their SMILES. Like-named read-outs stand apart in the source and are kept apart here.

The target in test [1] is T1, CYP199A4 (Rhodopseudomonas palustris, UniProt Q2IU02).
T1 sequence (Q2IU02 1-410): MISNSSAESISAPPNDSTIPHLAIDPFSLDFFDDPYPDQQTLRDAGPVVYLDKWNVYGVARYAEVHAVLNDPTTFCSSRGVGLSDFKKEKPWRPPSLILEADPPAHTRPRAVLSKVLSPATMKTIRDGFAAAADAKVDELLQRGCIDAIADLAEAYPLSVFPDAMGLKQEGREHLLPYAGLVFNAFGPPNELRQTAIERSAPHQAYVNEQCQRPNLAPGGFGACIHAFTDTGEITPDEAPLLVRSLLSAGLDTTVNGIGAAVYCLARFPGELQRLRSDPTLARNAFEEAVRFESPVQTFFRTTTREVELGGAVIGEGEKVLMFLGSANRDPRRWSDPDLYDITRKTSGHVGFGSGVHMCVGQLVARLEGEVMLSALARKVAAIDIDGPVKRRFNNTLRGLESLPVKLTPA
The conditions noted are these: WT CYP199A4, cited from earlier work; for shift to the high‐spin form of ferric CYP199A4: ref 9c, 14, 17; for HS (%), change in the heme spin state from low‐spin to high‐spin upon addition of substrate: reported previously.

Test [2] deals with T1, CYP199A4. As to conditions: WT CYP199A4; reported previously; cited from earlier work.
The target in test [3] is T1, CYP199A4. As to conditions: WT CYP199A4; reported previously; cited from earlier work. The source holds these as a separate data set.
Test [4] deals with T1, CYP199A4. Put plainly: Dissociation constant determination by substrate binding titration. Further details: species or system Rhodopseudomonas palustris HaA2. The conditions noted are these: WT CYP199A4, 50 mM Tris pH 7.4. In outline:
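CYP199A4 at 0.5–1.5 μM in 50 mM Tris, pH 7.4, held at 30 °C. Substrate titrated in from 1, 10 or 100 mM ethanol stocks. Soret band peak-to-trough absorbance difference recorded over 700–250 nm. Percentage high-spin shift estimated to about ±5%. Kd fitted from the ΔA titration data.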

Test [5] deals with T1, CYP199A4. Put plainly: Hydrogen peroxide uncoupling, HRP/phenol/4-aminoantipyrine assay. The format is biochemical, Rhodopseudomonas palustris HaA2. The conditions noted are these: WT CYP199A4, HRP assay. The gist of the method:
(§1)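 Turnover run at 30 °C in oxygenated 50 mM Tris, pH 7.4, with 5 μM HaPux, 0.5 μM HaPuR and 0.5 μM CYP199A4 (WT or F298V). Started with substrate at 1 mM final. Product formation rate and coupling from quantified products. H2O2 by HRP/phenol/4-aminoantipyrine assay. Mean ±S.D., n≥3.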

The target of test [6] is T1, CYP199A4. The test is described as follows: In vitro NADH oxidation activity assay. The class given is biochemical, Rhodopseudomonas palustris HaA2. The conditions noted are these: for PFR (product formation rate): HaPuR:HaPux:CYP199A4 1:10:1, 0.5 μM CYP, 50 mM Tris pH 7.4; for Coupling (percentage of NADH utilized for the formation of products): WT CYP199A4. The gist of the method:
as §1

For test [7], the target named is T1, CYP199A4. The test is described as follows: Spin state shift. The format is binding, Rhodopseudomonas palustris HaA2. As to conditions: WT CYP199A4, 50 mM Tris pH 7.4. The gist of the method:
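UV-visible spectra of CYP199A4 recorded at 30±0.5 °C after substrate addition. Percentage shift from low-spin to high-spin heme estimated to approximately ±5% by a previously described method.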

For test [8], the target named is T1, CYP199A4. The test is described as follows: Product distribution of enzyme-catalyzed oxidation by HPLC / GC-MS. The format is biochemical, Rhodopseudomonas palustris HaA2. The gist of the method:
(§2)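 Products of in vitro turnovers quantified by HPLC against product-standard calibrations. Sample: 132 μL reaction mix plus 2 μL of 10 mM 9-hydroxyfluorene in ethanol as internal standard (diphenylmethane for the isopropyl substrate), then 66 μL acetonitrile. Standards made by whole-cell E. coli oxidation or borohydride reduction, or estimated from the closest analogue. Derivatized samples identified by GC-MS on a DB-5 column.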

The test system of test [9] is F298V mutant of CYP199A4. Put plainly: In vitro NADH oxidation activity assay with F298V mutant. The format is biochemical, Rhodopseudomonas palustris HaA2. In outline: as §1
The subject of test [10] is F298V mutant of CYP199A4. The test is described as follows: Product distribution of oxidation by F298V mutant. The class given is biochemical, Rhodopseudomonas palustris HaA2. The gist of the method:
as §2

The test system of test [11] is F298V mutant of CYP199A4. Put plainly: Spin state shift assay with F298V mutant. The class given is binding, Rhodopseudomonas palustris HaA2.
The mark [12] stands for this setting: WT CYP199A4, min^−1 abbreviates nmol.nmol‐CYP^−1.min^−1.
The mark [13] stands for this setting: listed as 4‐n‐propylbenzoic acid.

As to `CC(C)c1ccc(C(=O)O)cc1` [4‐isopropylBA, 4‐isopropylbenzoic acid], on CYP199A4 [1], the “shift to the high‐spin form of ferric CYP199A4” value (shortened to “shift … of ferric CYP199A4”) is at least 95% and the “HS (%), change in the heme spin state from low‐spin to high‐spin upon addition of substrate” value (“HS (%), change in the heme spin state” below) is on record as at least 95%. Moreover, the Kd on CYP199A4 [2] was 290 ± 10 nM. Further, on CYP199A4 [3], the “Coupling (percentage of NADH utilized for the formation of products)” value is 68±1%, the “NADH (frequency of NADH oxidation)” value is given as 325±36 nmol.nmol‐CYP^−1.min^−1 and the “PFR (product formation rate)” value is 221±27 nmol.nmol‐CYP^−1.min^−1.

With `O=C(O)c1ccc(C2CC2)cc1` [4‐cyclopropylBA, 4‐cyclopropylbenzoic acid], the Kd on CYP199A4 [4] stood at 280 ± 20 nM. In addition, on CYP199A4 [5], the hydrogen peroxide uncoupling is recorded as at most 2%. Further, at CYP199A4 [6], the “PFR (product formation rate)” value stood at 170±22 nmol.nmol‐CYP^−1.min^−1 and the “Coupling (percentage of NADH utilized for the formation of products)” value came out at 45±5%. Also, at CYP199A4 [6] (setting [12]), the NADH oxidation rate was determined as 383 min⁻¹ and the product formation rate is 170 min⁻¹. Moreover, the “HS (%), change in the heme spin state” value at CYP199A4 [7] is recorded as at least 95%. At CYP199A4 [7] (listed as 4‐cyclopropylbenzoic acid), the “HS (%), change in the heme spin state” value was at least 95%. Also, the “Cα–Cβ desaturation alkene product, share of total products” value on CYP199A4 [8] (WT CYP199A4, in vitro turnover) was “No desaturation was observed”.

For `CC(C)Cc1ccc(C(=O)O)cc1` [4‐isobutylBA, 4‐isobutylbenzoic acid], binding on CYP199A4 [4] was characterised by a dissociation constant (Kd) of 590 ± 30 nM. Further, on CYP199A4 [6], the “PFR (product formation rate)” value was found to be 146±21 nmol.nmol‐CYP^−1.min^−1 and the “Coupling (percentage of NADH utilized for the formation of products)” value was 41±5%. Also, the product formation rate at CYP199A4 [6] (setting [12]) is 146 min⁻¹. Further, the “HS (%), change in the heme spin state” value on CYP199A4 [7] is over 95%.

`CCCc1ccc(C(=O)O)cc1` [4‐n‐propylBA, 4‐n‐propylbenzoic acid]: in the test with F298V mutant of CYP199A4 [9], the NADH oxidation rate was determined as 378 ± 5 min⁻¹ and the coupling efficiency was found to be 71%. At CYP199A4 [4], this compound returned a dissociation constant Kd of 540 ± 20 nM. In the test with F298V mutant of CYP199A4 [10], the “Cβ hydroxylation product 4‐(2‐hydroxypropyl)benzoic acid” value is on record as “almost none” and the “metabolites arising from initial desaturation, share of total products” value is recorded as 73%. Moreover, on CYP199A4 [6], the “PFR (product formation rate)” value is given as 594±72 nmol.nmol‐CYP^−1.min^−1 and the “Coupling (percentage of NADH utilized for the formation of products)” value was found to be 86±8%. Further, the “Coupling (percentage of NADH utilized for the formation of products)” value on CYP199A4 [6] (setting [13]) is 86%. The “HS (%), change in the heme spin state” value at CYP199A4 [7] is recorded as at least 95%. Also, the “HS (%), change in the heme spin state” value on CYP199A4 [7] (setting [13]) is at least 95%. Further, the “shift to the high‐spin form” value in the test with F298V mutant of CYP199A4 [11] is on record as at least 95%. For the same compound, the “epoxide further oxidation product, share of total products” value (“epoxide further oxidation product, share” below) on CYP199A4 [8] (WT CYP199A4, in vitro turnover) was 12%.

As to `CCCCc1ccc(C(=O)O)cc1` [4‐n‐butylBA, 4‐n‐butylbenzoic acid], on CYP199A4 [4], the Kd was 390 ± 40 nM. Moreover, at CYP199A4 [6], the “PFR (product formation rate)” value is reported as 67±3 nmol.nmol‐CYP^−1.min^−1 and the “Coupling (percentage of NADH utilized for the formation of products)” value stood at 40±1%. At CYP199A4 [6] (setting [12]), this compound yielded a product formation rate of 67 min⁻¹. Moreover, the “HS (%), change in the heme spin state” value on CYP199A4 [7] came to 90%. The “unidentified minor product, share of total products” value on CYP199A4 [8] (WT CYP199A4, HPLC) was under 2%. Also, at CYP199A4 [8] (WT CYP199A4, in vitro turnover), the “Cα–Cβ desaturation alkene product, share of total products” value worked out at 50%; the “Cβ hydroxylation product, share of total products” value is “did not generate any detectable product”; the “epoxide further oxidation product, share” value is recorded as 2%.

As to `CCc1ccc(C(=O)O)cc1` [4‐ethylBA, 4‐ethylbenzoic acid], at CYP199A4 [1], the “shift … of ferric CYP199A4” value is reported as at least 95% and the “HS (%), change in the heme spin state” value is listed as at least 95%. The Kd on CYP199A4 [2] is 340 ± 20 nM. At CYP199A4 [3], the “Coupling (percentage of NADH utilized for the formation of products)” value is reported as 64±4%, the “NADH (frequency of NADH oxidation)” value is recorded as 812±7 nmol.nmol‐CYP^−1.min^−1 and the “PFR (product formation rate)” value is 525±88 nmol.nmol‐CYP^−1.min^−1.

Consider `CC(C)(C)c1ccc(C(=O)O)cc1` [4‐t‐butylBA, 4‐t‐butylbenzoic acid], for which, on CYP199A4 [1], the “shift … of ferric CYP199A4” value was at least 95% and the “HS (%), change in the heme spin state” value is given as at least 95%. Moreover, at CYP199A4 [3], the “Coupling (percentage of NADH utilized for the formation of products)” value is listed as 100±13%, the “NADH (frequency of NADH oxidation)” value is 227±4 nmol.nmol‐CYP^−1.min^−1 and the “PFR (product formation rate)” value is recorded as 227±32 nmol.nmol‐CYP^−1.min^−1.

`CCCCCCCc1ccc(C(=O)O)cc1` [4‐n‐heptylBA, 4‐n‐heptylbenzoic acid] displayed a Kd on CYP199A4 [4] of 160 ± 30 nM. Also, on CYP199A4 [6], the “PFR (product formation rate)” value is 147±12 nmol.nmol‐CYP^−1.min^−1 and the “Coupling (percentage of NADH utilized for the formation of products)” value is reported as 53±2%. At CYP199A4 [6] (setting [12]), this compound had a product formation rate of 147 min⁻¹. Further, on CYP199A4 [6] (listed as 4‐n‐heptylbenzoic acid), the “Coupling (percentage of NADH utilized for the formation of products)” value is listed as 53%. For the same compound, the “HS (%), change in the heme spin state” value at CYP199A4 [7] is at least 95%. In addition, the “epoxide further oxidation product, share” value at CYP199A4 [8] (WT CYP199A4, in vitro turnover) is 3%.

The Kd is a measure of binding affinity in units of concentration.
